Reference: ChEMBL document CHEMBL1275392, “Assessment of chemoselective neoglycosylation methods using chlorambucil as a model” (2010)

Legend:
Format in all cases: functional
U-251 = test: Growth inhibition of human U251 cells after 7 days by celltiter-glo assay; details: U-251, 168 h
SF-295 [1] = test: Growth inhibition of human SF295 cells after 7 days by celltiter-glo assay; details: SF-295, 168 h
NCI-H226 = test: Growth inhibition of human NCI-H226 cells after 7 days by celltiter-glo assay; details: NCI-H226, 168 h
K562 = test: Growth inhibition of human K562 cells at 10 uM after 7 days by celltiter-glo assay; details: K562, 168 h, read-out: GI
MDA-MB-231 = test: Growth inhibition of human MDA-MB-231 cells after 7 days by celltiter-glo assay; details: MDA-MB-231, 168 h
MOLT-4 = test: Growth inhibition of human MOLT4 cells after 7 days by celltiter-glo assay; details: MOLT-4, 168 h
HCT-116 = test: Growth inhibition of human HCT116 cells after 7 days by celltiter-glo assay; details: HCT-116, 168 h
HCC 2998 = test: Growth inhibition of human HCC2998 cells at 10 uM after 7 days by celltiter-glo assay; details: HCC 2998, 168 h, read-out: GI
OVCAR-5 = test: Growth inhibition of human OVCAR5 cells at 10 uM after 7 days by celltiter-glo assay; details: OVCAR-5, 168 h, read-out: GI
NCI/ADR-RES [2] = test: Growth inhibition of human NCI/ADR-RES cells at 10 uM after 7 days by celltiter-glo assay; details: 168 h, read-out: GI
MDA-MB-468 = test: Growth inhibition of human MDA-MB-468 cells at 10 uM after 7 days by celltiter-glo assay; details: MDA-MB-468, 168 h, read-out: GI
[3] = Growth inhibition of human […] cells at 10 uM after 7 days by celltiter-glo assay; details: 168 h, read-out: GI
SK-OV-3 [4] = test: Growth inhibition of human SKOV3 cells after 7 days by celltiter-glo assay; details: SK-OV-3, 168 h
SR [5] = test: Growth inhibition of human SR cells after 7 days by celltiter-glo assay; details: 168 h
Malme-3M = test: Growth inhibition of human MALME-3M cells after 7 days by celltiter-glo assay; details: 168 h
T47D [6] = test: Growth inhibition of human T47D cells at 10 uM after 7 days by celltiter-glo assay; details: 168 h, read-out: GI
SNB-75 = test: Growth inhibition of human SNB75 cells after 7 days by celltiter-glo assay; details: SNB-75, 168 h
SF-295 [7] = test: Growth inhibition of human SF295 cells at 10 uM after 7 days by celltiter-glo assay; details: SF-295, 168 h, read-out: GI
KM12 [8] = test: Growth inhibition of human KM12 cells at 10 uM after 7 days by celltiter-glo assay; details: KM12, 168 h, read-out: GI
A498 [9] = test: Growth inhibition of human A498 cells after 7 days by celltiter-glo assay; details: A498, 168 h
UACC-62 = test: Growth inhibition of human UACC62 cells after 7 days by celltiter-glo assay; details: UACC-62, 168 h
[10] = Growth inhibition of human p53 deficient H1299 cells after 7 days by celltiter-glo assay; details: NCI-H1299, 168 h
Procedure, shortened: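 Cells seeded at 500 per well in 384-well plates. Compounds came from 30 mM DMSO stocks, serially diluted and tested in quadruplicate. Incubation was 7 d at 37 °C under 5% CO2. Calcein AM (10 μM) and EthD-1 were added, followed by a fluorescence read. CellTiter-Glo lysis was then done for 10 min at room temperature, with a luminescence read. GI50 came from curve fitting.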

OVCAR-4 = test: Growth inhibition of human OVCAR4 cells at 10 uM after 7 days by celltiter-glo assay; details: OVCAR-4, 168 h, read-out: GI
ACHN = test: Growth inhibition of human ACHN cells after 7 days by celltiter-glo assay; details: 168 h
SK-MEL-2 [11] = test: Growth inhibition of human SK-MEL-2 cells after 7 days by celltiter-glo assay; details: SK-MEL-2, 168 h
HT-29 = test: Growth inhibition of human HT-29 cells after 7 days by celltiter-glo assay; details: HT-29, 168 h
KM12 [12] = test: Growth inhibition of human KM12 cells after 7 days by celltiter-glo assay; details: KM12, 168 h
HOP-92 = test: Growth inhibition of human HOP92 cells after 7 days by celltiter-glo assay; details: HOP-92, 168 h
[13] = Growth inhibition of human Hs 578T cells at 10 uM after 7 days by celltiter-glo assay; details: 168 h, read-out: GI
COLO 205 = test: Growth inhibition of human COLO205 cells at 10 uM after 7 days by celltiter-glo assay; details: COLO 205, 168 h, read-out: GI
[14] = Growth inhibition of human Hs 578T cells after 7 days by celltiter-glo assay; details: 168 h
A549 [15] = test: Growth inhibition of human A549 cells expressing p53 after 7 days by celltiter-glo assay; details: A549, 168 h
NCI-H322M = test: Growth inhibition of human NCI-H322M cells after 7 days by celltiter-glo assay; details: 168 h
T47D [16] = test: Growth inhibition of human T47D cells after 7 days by celltiter-glo assay; details: 168 h
SR [17] = test: Growth inhibition of human SR cells at 10 uM after 7 days by celltiter-glo assay; details: 168 h, read-out: GI
SN12C = test: Growth inhibition of human SN12C cells after 7 days by celltiter-glo assay; details: 168 h
SK-MEL-2 [18] = test: Growth inhibition of human SK-MEL-2 cells at 10 uM after 7 days by celltiter-glo assay; details: SK-MEL-2, 168 h, read-out: GI
A498 [19] = test: Growth inhibition of human A498 cells at 10 uM after 7 days by celltiter-glo assay; details: A498, 168 h, read-out: GI
SK-OV-3 [20] = test: Growth inhibition of human SKOV3 cells at 10 uM after 7 days by celltiter-glo assay; details: SK-OV-3, 168 h, read-out: GI
MCF7 = test: Growth inhibition of human MCF7 cells at 10 uM after 7 days by celltiter-glo assay; details: MCF7, 168 h, read-out: GI
HL-60(TB) = test: Growth inhibition of human HL-60(TB) cells at 10 uM after 7 days by celltiter-glo assay; details: HL-60, 168 h, read-out: GI
MDA-MB-435 = test: Growth inhibition of human MDA-MB-435 cells at 10 uM after 7 days by celltiter-glo assay; details: MDA-MB-435, 168 h, read-out: GI
OVCAR-8 = test: Growth inhibition of human OVCAR8 cells after 7 days by celltiter-glo assay; details: OVCAR-8, 168 h
A549 [21] = test: Growth inhibition of human A549 cells at 10 uM after 7 days by celltiter-glo assay; details: A549, 168 h, read-out: GI
NCI/ADR-RES [22] = test: Growth inhibition of human NCI/ADR-RES cells after 7 days by celltiter-glo assay; details: 168 h

## CON(CCCc1ccc(N(CCCl)CCCl)cc1)C1OC[C@@H](O)[C@@H]1O (stereo not given in full)
U-251
  GI50: 13.1 µM
SF-295 [1]
  GI50: 6.47 µM
NCI-H226
  GI50: 0.925 µM
K562
  inhibition of growth at 10 µM: 88.5%
MDA-MB-231
  GI50: 1.39 µM
MOLT-4
  GI50: 1.22 µM
HCT-116
  GI50: 14.5 µM
HCC 2998
  inhibition of growth at 10 µM: 73.3%
OVCAR-5
  inhibition of growth at 10 µM: 111%
NCI/ADR-RES [2]
  inhibition of growth at 10 µM: 61.5%
MDA-MB-468
  inhibition of growth at 10 µM: 43.9%
[3]
  inhibition of growth at 10 µM: 15.9%
SK-OV-3 [4]
  GI50: 1.5 µM
SR [5]
  GI50: 0.386 µM
Malme-3M
  GI50: 20.2 µM
T47D [6]
  inhibition of growth at 10 µM: 48%
SNB-75
  GI50: 19.5 µM
SF-295 [7]
  inhibition of growth at 10 µM: 56.6%
KM12 [8]
  inhibition of growth at 10 µM: 97.6%
A498 [9]
  GI50: 21.8 µM
UACC-62
  GI50: 1.69 µM
[10]
  GI50: 0.37 µM
OVCAR-4
  inhibition of growth at 10 µM: 77.2%
ACHN
  GI50: 4.34 µM
SK-MEL-2 [11]
  GI50: 20.2 µM
HT-29
  GI50: 0.41 µM
KM12 [12]
  GI50: 30 µM
HOP-92
  GI50: 4.03 µM
[13]
  inhibition of growth at 10 µM: 139%
COLO 205
  inhibition of growth at 10 µM: 93.3%
[14]
  GI50: 24.7 µM
A549 [15]
  GI50: 1.1 µM
NCI-H322M
  GI50: > 100 µM
T47D [16]
  GI50: 6.37 µM
SR [17]
  inhibition of growth at 10 µM: 48.7%
SN12C
  GI50: 7.06 µM
SK-MEL-2 [18]
  inhibition of growth at 10 µM: 100%
A498 [19]
  inhibition of growth at 10 µM: 114%
SK-OV-3 [20]
  inhibition of growth at 10 µM: 72.8%
MCF7
  inhibition of growth at 10 µM: 32.4%
HL-60(TB)
  inhibition of growth at 10 µM: 68.3%
MDA-MB-435
  inhibition of growth at 10 µM: 83%
OVCAR-8
  GI50: 9.13 µM
A549 [21]
  inhibition of growth at 10 µM: 69.7%
NCI/ADR-RES [22]
  GI50: 4.61 µM
